core dimer inh – blocks dimerization of HCV core protein. AID 1899. 300,000 tested, 0.33% active. TR-FRET GST/Flag-core106 dimerization, 1536-well. inhibition, % at 5 µM;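 active means inhibition above the mean of all tested compounds plus 3 SD, set per screening campaign, cut at about 45% in these data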
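Assay system: Tagged HCV core106 pair (GST and Flag) | Buffer or medium: KF-containing HEPES buffer, pH 7.45, DTT, CHAPS, BSA | Also added: Eu donor and XL665 acceptor anti-tag antibodies | Dosing: One concentration, 5 µM, in 0.5% DMSO | Timing: 4 h at 22.5 °C | Technique: TR-FRET 671 and 617 nm emission | Repeats: Singlicate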
PABP polyA inh – PABP-poly(A) binding inhibition; AID 2014; PABP-poly(A) RNA binding, fluorescence polarization; P11940; inhibition, % at 35 µM; 290,000 tested, 1% active;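 further: calls also rest on retests at 20 µM and on dose response follow-up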
eIF4H FP inh – inhibitors of RNA binding by human eIF4H; Q15056; AID 2012; 290,000 tested, 0.94% active; inhibition, % at 35 µM; eIF4H fluorescence polarization binding assay;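 further: calls also rest on retests at 20 µM and on dose response follow-up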
FID counter – fluorescent intercalator displacement, NS3 helicase counter-screen | AID 1845 | inhibition, % at 7.9 µM | 290,000 tested, 0.17% active | DNA fluorescent intercalator displacement, fluorescence; in the data active means inhibition above about 37%;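 further: 0% = vehicle and 100% = reference compound; higher means more ethidium bromide displaced from hairpin DNA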
PABP1 MLLE inh – inhibitors of microRNA-mediated deadenylation, human PABP1 MLLE binding. inhibition, % at 20 µM. 360,000 tested, 0.36% active. GST-MLLE / FITC-PAM2 fluorescence polarization. P11940. AID 588489; in the data active means inhibition above about 35%, passing the limit was not always enough;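 further: plate controls were DMSO wells with GST-MLLE for no effect and wells lacking GST-MLLE protein for full effect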
HCV NS3 hel inh – inhibitors of Hepatitis C virus NS3 helicase; NS3 helicase DNA unwinding, Cy5 molecular beacon fluorescence; inhibition, % at 10.9 µM; 290,000 tested, 0.56% active; AID 1800;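 active means inhibition above the mean of all tested compounds plus 3 SD, set per campaign, cut at about 35% in these data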;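 further: 0% = DMSO wells and 100% = thioflavine S control wells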
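Test system: hepatitis C virus NS3 helicase domain fragment enzyme. Also added: annealed dual-labelled DNA beacon duplex, ATP-started. Timing: 60 min unwinding reaction at 25 °C after ATP addition. Technique: Cy5 fluorescence. Measure: % inhibition of unwinding.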
Starred values were filed as active, the others as inactive; ? = inconclusive; . = not tested or not shown; + = active, no number. A selection: hits, their analogues and other compounds. The true share with any hit is near 2%. Unless noted, how the calls were made is not given here.

SMILES	core dimer inh	PABP polyA inh	eIF4H FP inh	FID counter	PABP1 MLLE inh	HCV NS3 hel inh
Cc1[nH]n(C(N)=S)c(=O)c1N=Nc1ccc(S(=O)(=O)N2CCCCCC2)cc1	3	0	-4	-22	40*	6
CCOc1cc(/C=N/Nc2ccccc2Cl)ccc1OCC(=O)O	-10	0	10	-27	5	53*
O=C(COc1ccc(-c2ccccc2)cc1)N1CCN(C(=O)c2cccnc2)CC1	7	0	1	-23	-12	0
CCN(CC)CCNC(=S)Nc1ccc2nc(N3CCOCC3)cc(C)c2c1	-5	-16	-6	15	4	11
COC(=O)c1ccc2c(=O)sc(N3CCC(C(N)=O)CC3)nc2c1	-7	-7	-9	-4	44*	4
Oc1c(C=Nc2ccccc2Cl)[nH]c2ccccc12	-4	5	-3	0	43*	7
N=c1c(C(=O)NCc2ccco2)cc2c(=O)n3ccccc3nc2n1CCc1ccccc1	52*	60*	59*	4	-10	-5
CC1=CC(C)(C)N(S(=O)(=O)c2ccc(C)cc2)c2ccc(C)cc21	1	9	2	-14	5	3
CCOC(=O)N1CCN(c2nc3ccccc3nc2C(C#N)C(=O)NCCc2ccccc2)CC1 (stereo unspecified)	8	53*	46	4	-6	18
COc1cc(C(=O)NC2=NCCS2)ccc1OCc1c(C)noc1C	0	2	-5	-11	42*	2
Cc1cccc(NC(=O)CSc2ccc(-c3ccco3)nn2)c1C	-6	15*	78*	-11	13	11
COc1cccc2cc(-c3nc(-c4cccs4)cs3)c(=O)oc12	51*	4	18	0	41	11
CCNc1nc(NC(C)C)nc(NS(=O)(=O)c2ccc(C)cc2)n1	5	-2	-5	-42	-11	2
O=C(O)C1CCN(c2nc(-c3ccccc3)nc3c2oc2ccccc23)CC1	13	3	2	-9	-18	1
O=C1CCNc2c(Cl)cc(Cl)cc21	1	37	51*	1	27	-12
Cc1cc(=O)[nH]c(SCC(=O)Nc2ccc(N3CCCCC3)cc2)n1	.	.	.	.	17	.
O=C(COc1ccc(C(=S)N2CCOCC2)cc1Cl)Nc1ccccc1Cl	1	-13	9	-9	41*	-22
Cc1ccc(-c2csc(N3N=C(c4ccccc4)/C(=C\c4ccc(N(C)C)cc4)C3=O)n2)cc1	46*	-7	5	-9	.	33
N#C/C(=C\c1ccc(Cl)cc1)c1nc2ccccc2o1	-4	119*	81*	-1	11	1
Nc1ccc2nc(-c3cccc(-c4nc5ccc(N)cc5[nH]4)n3)[nH]c2c1	-26	22	31	31	14	-63
CC(C)(C)c1nnc(NC(=S)Nc2ccccc2)s1	1	?	?	-14	43*	1
Cc1ccc2sc(N(CCCN(C)C)C(=O)CCS(=O)(=O)c3ccccc3)nc2c1C	-15	11	-2	41*	0	-33
Cc1cc(=O)[nH]c2c1cnn2Cc1ccccc1	-2	-11	2	-1	3	3
C#CCOCCOCCOCCNc1nc(N2CCN(C(=O)[C@H](CCCCN)n3cc([C@@H](N)CO)nn3)CC2)nc(N2CCN(C(=O)[C@H](Cc3cc4ccccc4[nH]3)n3cc([C@@H](N)CC(C)C)nn3)CC2)n1	-20	37	34	49*	.	-64
Fc1ccc(CN2CC[C@H]3C=CCc4cccc(c43)C2)cc1	.	.	.	.	47*	.
SMILES	core dimer inh	PABP polyA inh	eIF4H FP inh	FID counter	PABP1 MLLE inh	HCV NS3 hel inh
CC1=CC(C)(C)[N+](C)(C)c2ccc(C)cc21	-6	59*	1	7	-111	-3
O=C(Cn1ncc(Cl)c(Cl)c1=O)Nc1ccc2c(c1)OCO2	.	.	.	.	-14	.
CCc1cccc(CC)c1NC(=O)COC(=O)c1cccc(-c2ccc(OC(C)=O)cc2)c1	3	71	+	-5	-2	2
O=C(Cn1cnc2ccccc21)OCC(=O)N1CCCCC1	.	.	.	.	-2	.
CN1C(=O)N(C)C2(c3ccccc3)Nn3c(s/c(=C/c4ccccc4F)c3=O)=NC12c1ccccc1 (stereo unspecified)	6	-2	-2	0	.	-8
COc1cc(/C=C(\C#N)C(=O)NCC2CCCO2)ccc1O (stereo unspecified)	-6	59*	+	-6	-19	-3
Cc1cccc(NC(=S)NC(=O)c2ccco2)c1C	-2	-6	0	-10	34	13
C[C@@H](CSc1ccccc1)CN1CC[C@H](C(C)(C)C)CCC1=O	-2	-9	3	-40	-3	-7
O=C(Cn1cnc2scc(-c3ccc(F)cc3)c2c1=O)NCC(c1ccco1)N1CCCC1 (stereo unspecified)	.	.	.	.	-4	.
O=C(NCc1ccco1)c1nn2c(C(F)(F)F)cc(-c3cccs3)nc2c1Br	54*	30	-2	0	25	16
CCCCC1OC23CCCCC2C(C#N)(C(=N)O3)C1(C#N)C#N (stereo unspecified)	5	?	?	0	48*	6
Cc1ccccc1-c1cc2nc(NCCN3CCCC3)n(C)c(=O)c2s1	.	.	.	.	-37	.
O=C1C=C(C2OC(CO)C(O)C2O)C(=O)N1 (stereo unspecified)	.	.	.	.	43*	.
Cc1c(CCC(=O)O)c(=O)oc2c(C)c3occ(-c4ccc(Br)cc4)c3cc12	.	80*	72*	-26	-14	15
Cn1c(=O)c2[nH]c(COc3ccccc3)nc2n(C)c1=O	.	.	.	.	63*	.
O=[N+]([O-])c1ccc(S(=O)(=O)Nc2ccc3c(c2)OCCO3)cc1	-1	-1	-2	6	41*	3
COCC(=O)OC1CCn2c1nc1c2C(=O)C(C)=C(NC(C)=O)C1=O (stereo unspecified)	.	.	.	.	4	.
C=CCn1c(SCC(=O)c2cc(C)n(C)c2C)nnc1-c1ccncc1	-2	-3	83*	-17	-8	8
O=C(Nc1ccccc1)Nc1sccc1-c1nc2ccccc2s1	1	4	28	-2	-70	5
N#Cc1ccc(-c2csc(NC(=O)c3ccc(N4C(=O)CCC4=O)cc3)n2)cc1	1	-8	4	-6	-2	1

Source: PubChem BioAssay (several laboratories)
